According to ChEMBL document CHEMBL3352485 (J Med Chem, 2014):
Calls of active or inactive are those of the source. The calls are words filed in the database; no cut-off is given here.

Legend:
KiSS-1 receptor [1] = biological target: T1, KiSS-1 receptor (Homo sapiens, UniProt Q969F8); assay: Displacement of radioligand from human KISS1R transfected in CHO cells; assay type: cell-based
Procedure, shortened: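 Binding used membrane fractions prepared from CHO cells expressing recombinant human KISS1R.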

KiSS-1 receptor [2] = biological target: T2, KiSS-1 receptor (Rattus norvegicus, UniProt Q924U1); assay: Agonist activity at rat KISS1R transfected in CHO cells assessed as intracellular calcium flux after 24 hrs by functional FLIPR assay; assay type: cell-based
T2 sequence (Q924U1 whole entry): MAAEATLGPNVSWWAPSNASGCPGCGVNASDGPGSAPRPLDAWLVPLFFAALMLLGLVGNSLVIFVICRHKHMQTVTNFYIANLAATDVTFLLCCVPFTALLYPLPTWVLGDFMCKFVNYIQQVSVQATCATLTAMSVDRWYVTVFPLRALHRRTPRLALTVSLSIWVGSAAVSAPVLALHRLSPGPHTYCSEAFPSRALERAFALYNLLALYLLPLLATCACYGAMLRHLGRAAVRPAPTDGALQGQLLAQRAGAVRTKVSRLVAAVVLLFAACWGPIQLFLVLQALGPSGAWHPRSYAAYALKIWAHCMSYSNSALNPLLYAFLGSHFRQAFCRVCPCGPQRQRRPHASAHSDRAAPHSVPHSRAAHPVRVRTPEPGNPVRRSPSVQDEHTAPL

Rattus norvegicus [3] = assay: Testosterone-suppressive activity in Crl:CD(SD) rat assessed as number of animal with plasma testosterone level below the limit of detection […], sc through osmotic pumps measured after 6 days by RIA; assay type: functional
KiSS-1 receptor [4] = biological target: T1, KiSS-1 receptor; assay: Agonist activity at human KISS1R transfected in CHO cells assessed as intracellular calcium flux after 24 hrs by functional FLIPR assay; assay type: cell-based
Procedure, shortened: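 CHO cells stably expressing human KISS1R were seeded at 15 000 cells/mL, cultured 24 h, then loaded with fluo-3 for 1 h at 37 °C in HBSS/HEPES (pH 7.4) with probenecid and FBS. Cells were washed in HBSS with 2.5 mM probenecid. Peptides came from 1 mM DMSO stocks diluted in buffer containing probenecid, 0.2% BSA and 0.1% CHAPS. Fluorescence was recorded on FLIPR for 3 min; peak counts over 0–180 s gave agonist activity.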

Rattus norvegicus [5] = assay: Testosterone-suppressive activity in Crl:CD(SD) rat assessed as number of animal with plasma testosterone level below the limit of detection at 0.1 nmol/hr, sc through osmotic pumps measured after 6 days by RIA; assay type: functional
Procedure, shortened: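 Peptide was dissolved in distilled water or 50% DMSO as 0.1–2 mM pump solutions and delivered by ALZET osmotic pumps implanted subcutaneously in the back of 9-week-old male Crl:CD(SD) rats (n = 5) under ether. Controls received distilled-water pumps. After 6 days, rats were decapitated and plasma was recovered with aprotinin/EDTA. Testosterone was measured by RIA, and the number of rats below the detection limit (0.04 ng/mL) was counted.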

Rattus norvegicus [6] = assay: Testosterone-suppressive activity in Crl:CD(SD) rat assessed as number of animal with plasma testosterone level below the limit of detection at 0.03 mol/hr, sc through osmotic pumps measured after 6 days by RIA; assay type: functional
KiSS-1 receptor [7] = biological target: T2, KiSS-1 receptor; assay: Displacement of radioligand from rat KISS1R transfected in CHO cells; assay type: cell-based
[8] = Mean residence time in Sprague-Dawley rat at 1 mg/kg, iv after 24 hrs by LC-MS/MS analysis; assay type: ADME, organism-based; set-up: dose 1 mg/kg, route intravenous; settings: in vivo
Procedure, shortened: (§1)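 Male Crl:CD(SD) rats (3 per group) got a single intravenous dose of 1 mg/kg. Blood was drawn at 5, 10, 15 and 30 min and at 1, 2, 4, 8 and 24 h. Plasma proteins were removed with 0.2% formic acid/methanol and acetonitrile, and the supernatant was treated with 0.4% formic acid. Peptide was quantified by LC-MS. Noncompartmental parameters were derived per rat, reported as mean ± SD (n = 3).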

[9] = AUC (0 to 24 hrs) in Sprague-Dawley rat at 1 mg/kg, iv after 24 hrs by LC-MS/MS analysis; assay type: ADME, organism-based; set-up: time < 24 hr, dose 1 mg/kg, route intravenous; settings: plasma; procedure, shortened: as §1
[10] = Stability of the compound in aqueous solution assessed as residual ratio at pH 3 up to 1 week by HPLC analysis relative to initial level; assay type: physicochemical
Procedure, shortened: (§2)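 Peptides in aqueous solution at pH 1.2 (JP1, containing 10% acetonitrile), 3, 5 or 7 were kept in the dark at 37 °C for up to 2 weeks. Peptide remaining was quantified from HPLC peak area, with detection at 230–280 nm. The residual ratio (stability index) was expressed relative to the time-0 amount, taken as 100%.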

[11] = C5min in Sprague-Dawley rat at 1 mg/kg, iv after 5 mins by LC-MS/MS analysis; settings: in vivo, read-out: Cmin
[12] = Total clearance in Sprague-Dawley rat at 1 mg/kg, iv after 24 hrs by LC-MS/MS analysis; assay type: ADME, organism-based; set-up: dose 1 mg/kg, route intravenous; settings: in vivo; procedure, shortened: as §1
Rattus norvegicus [13] = assay: Testosterone-suppressive activity in Crl:CD(SD) rat assessed as plasma testosterone level below the limit of detection at 10 to 100 pmol/hr, sc continuous administration through osmotic pumps measured up to 1 week by RIA; assay type: functional, organism-based
Procedure, shortened: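 Peptide in 50% DMSO was diluted in distilled water to 10, 30 or 100 μM pump solutions, giving 10–100 pmol/h by subcutaneous ALZET osmotic pump in male Crl:CD(SD) rats (n = 5). Vehicle served as control. Plasma testosterone was measured by RIA after 1 or 4 weeks, with values below 0.04 ng/mL set to 0.04. Results are mean ± SD of five rats, tested by one-tailed Shirley–Williams test versus vehicle.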

[14] = Stability of the compound in aqueous solution assessed as residual ratio at pH 3 up to 2 weeks by HPLC analysis relative to initial level; assay type: physicochemical; procedure, shortened: as §2
[15] = Stability of the compound in aqueous solution assessed as residual ratio at pH 5 up to 1 week by HPLC analysis relative to initial level; assay type: physicochemical; procedure, shortened: as §2
[16] = Bioavailability in Sprague-Dawley rat at 1 mg/kg, sc after 24 hrs by LC-MS/MS analysis; assay type: ADME, organism-based; settings: in vivo
Procedure, shortened: (§3)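 Single subcutaneous dose of 1 mg/kg in male Crl:CD(SD) rats, n = 3 per group. Blood was sampled from 5 min to 24 h (5, 10, 15, 30 min; 1, 2, 4, 8, 24 h). Plasma was deproteinized with formic acid/methanol and acetonitrile, and peptide levels were measured by LC-MS. Noncompartmental analysis per animal gave Cmax, Tmax, AUC0-24h, MRT and BA; values are mean ± SD (n = 3).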

[17] = Stability of the compound in aqueous solution assessed as residual ratio at pH 7 up to 1 week by HPLC analysis relative to initial level; assay type: physicochemical; procedure, shortened: as §2
Rattus norvegicus [18] = assay: Testosterone-suppressive activity in Crl:CD(SD) rat assessed as number of animal with plasma testosterone level below the limit of detection at 0.05 mol/hr, sc through osmotic pumps measured after 6 days by RIA; assay type: functional
[19] = AUC (0 to 24 hrs) in Sprague-Dawley rat at 1 mg/kg, sc after 24 hrs by LC-MS/MS analysis; assay type: ADME, organism-based; set-up: time < 24 hr, dose 1 mg/kg, route subcutaneous; settings: plasma; procedure, shortened: as §3
[20] = Mean residence time in Sprague-Dawley rat at 1 mg/kg, sc after 24 hrs by LC-MS/MS analysis; assay type: ADME, organism-based; set-up: dose 1 mg/kg, route subcutaneous; settings: in vivo; procedure, shortened: as §3
[21] = Stability of the compound in aqueous solution (JP1) assessed as residual ratio at pH 1.2 up to 2 weeks by HPLC analysis relative to initial level; assay type: physicochemical; procedure, shortened: as §2
[22] = Stability of the compound in aqueous solution (JP1) assessed as residual ratio at pH 1.2 up to 1 week by HPLC analysis relative to initial level; assay type: physicochemical; procedure, shortened: as §2
[23] = Cmax in Sprague-Dawley rat at 1 mg/kg, sc after 24 hrs by LC-MS/MS analysis; assay type: ADME, organism-based; set-up: dose 1 mg/kg, route subcutaneous; settings: in vivo; procedure, shortened: as §3
[24] = Volume of distribution at steady state in Sprague-Dawley rat at 1 mg/kg, iv after 24 hrs by LC-MS/MS analysis; assay type: ADME, organism-based; set-up: dose 1 mg/kg, route intravenous; settings: in vivo, read-out: Vdss; procedure, shortened: as §1
[25] = Stability of the compound in aqueous solution assessed as residual ratio at pH 5 up to 2 weeks by HPLC analysis relative to initial level; assay type: physicochemical; procedure, shortened: as §2
[26] = Tmax in Sprague-Dawley rat at 1 mg/kg, sc after 24 hrs by LC-MS/MS analysis; assay type: ADME, organism-based; set-up: dose 1 mg/kg, route subcutaneous; settings: in vivo; procedure, shortened: as §3
[27] = Stability of the compound in aqueous solution assessed as residual ratio at pH 7 up to 2 weeks by HPLC analysis relative to initial level; assay type: physicochemical; procedure, shortened: as §2

T1 sequence (Q969F8 whole entry): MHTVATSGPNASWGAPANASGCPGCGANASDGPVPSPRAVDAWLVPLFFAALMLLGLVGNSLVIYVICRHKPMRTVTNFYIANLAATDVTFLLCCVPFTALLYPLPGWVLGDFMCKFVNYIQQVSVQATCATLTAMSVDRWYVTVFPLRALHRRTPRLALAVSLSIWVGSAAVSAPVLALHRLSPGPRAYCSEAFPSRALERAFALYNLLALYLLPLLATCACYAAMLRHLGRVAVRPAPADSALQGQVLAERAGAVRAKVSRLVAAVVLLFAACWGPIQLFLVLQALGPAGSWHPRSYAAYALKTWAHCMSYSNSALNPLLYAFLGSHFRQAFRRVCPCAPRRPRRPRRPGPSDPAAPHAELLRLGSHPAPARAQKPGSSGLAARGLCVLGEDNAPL

SMILES: CNC(=N)NCCC[C@H](NC(=O)[C@H](CC(C)C)NC(=O)NNC(=O)[C@H](Cc1ccccc1)NC(=O)[C@@H](NC(=O)[C@H](CC(N)=O)NC(=O)[C@@H](Cc1c[nH]c2ccccc12)NC(=O)CCc1ccc(O)cc1)[C@@H](C)O)C(=O)N[C@@H](Cc1c[nH]c2ccccc12)C(N)=O
- Ki (KiSS-1 receptor [1]): 0.039 nM
- EC50 (KiSS-1 receptor [2]): 1.1 nM
- Activity (Rattus norvegicus [3]): 0 animals
- EC50 (KiSS-1 receptor [4]): 0.3 nM
- Activity (Rattus norvegicus [5]): 100%

SMILES: CCCC(=O)N[C@H](Cc1ccc(O)cc1)C(=O)N[C@H](Cc1c[nH]c2ccccc12)C(=O)N[C@@H](CC(N)=O)C(=O)N[C@H](C(=O)N[C@@H](Cc1ccccc1)C(=O)NNC(=O)N[C@@H](CC(C)C)C(=O)N[C@@H](CCCNC(=N)NC)C(=O)N[C@@H](Cc1c[nH]c2ccccc12)C(N)=O)[C@@H](C)O
- Activity (Rattus norvegicus [6]): 0%
- EC50 (KiSS-1 receptor [2]): 3.7 nM
- EC50 (KiSS-1 receptor [4]): 0.8 nM
- Ki (KiSS-1 receptor [7]): 0.11 nM
- Activity (Rattus norvegicus [5]): 3 rats (n = 5)

SMILES: CNC(=N)NCCC[C@H](NC(=O)[C@H](CC(C)C)NC(=O)NNC(=O)[C@H](Cc1ccccc1)NC(=O)[C@@H](NC(=O)[C@H](CC(N)=O)NC(=O)[C@@H](Cc1ccncc1)NC(=O)[C@@H](Cc1ccc(O)cc1)NC(C)=O)[C@@H](C)O)C(=O)N[C@@H](Cc1c[nH]c2ccccc12)C(N)=O
- MRT [8]: 41.4 min
- AUC(0-t) at 24 h [9]: 1260 ng·h/mL
- remaining at 168 h [10]: 98.7%
- Ki (KiSS-1 receptor [1]): 0.089 nM
- concentration at 5 min [11]: 2070 ng/mL
- clearance [12]: 13.2 mL/min/kg
- inhibition (Rattus norvegicus [13]): Active
- remaining at 336 h [14]: 96.8%
- remaining at 168 h [15]: 98.5%
- bioavailability [16]: 12.1%
- remaining at 168 h [17]: 82.6%
- Activity (Rattus norvegicus [18]): 5%
- AUC(0-t) at 24 h [19]: 152 ng·h/mL
- MRT [20]: 64.2 min
- EC50 (KiSS-1 receptor [2]): 4.1 nM
- remaining at 336 h [21]: 33%
- Activity (Rattus norvegicus [3]): 2 animals
- EC50 (KiSS-1 receptor [4]): 0.75 nM
- remaining at 168 h [22]: 58.3%
- Ki (KiSS-1 receptor [7]): 0.17 nM
- Cmax [23]: 90 ng/mL
- Vd [24]: 0.547 L/kg
- remaining at 336 h [25]: 97%
- Tmax [26]: 25.2 min
- remaining at 336 h [27]: 69.8%
